The full list was thinned out, with hits kept by preference.
Glyco luc inh = blocks N-linked glycosylation in D54 reporter cells | D54 ERlucT glycosylation luciferase reporter, 24 h; percent of 100 nM tunicamycin response | reporter increase, % at 12.5 µM | 360,000 compounds, 0.23% hits | AID 588692;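 active = mean luciferase reporter signal, scaled so untreated is 0 and the glycosylation-blocking control 100, at or above a set limit in every replicate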;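 note: luciferase carries N-glycosylation sites so blocking glycosylation raises the light; 0% = median of neutral control wells and 100% = median of 100 nM tunicamycin wells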
ALR inh = human ALR oxidase inhibition via reduced H2O2; inhibition, % (test concentration not listed); 290,000 compounds, 3.8% hits; P55789; purified ALR, DTT oxidation, H2O2 HRP-luminol luminescence;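 active = mean replicate inhibition above about 79%, with every replicate also reaching it, limit read from the data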
Target sequence (P55789 whole entry, looked up): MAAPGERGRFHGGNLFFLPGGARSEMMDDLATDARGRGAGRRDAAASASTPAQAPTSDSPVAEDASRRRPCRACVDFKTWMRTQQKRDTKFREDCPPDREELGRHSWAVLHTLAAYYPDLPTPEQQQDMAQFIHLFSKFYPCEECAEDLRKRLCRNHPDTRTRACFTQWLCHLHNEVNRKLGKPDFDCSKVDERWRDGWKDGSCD
T cell modulator = T cell immune modulation candidate; response (vesicle binding), % at 7 µM; 330,000 compounds, 0.068% hits; 2C CD8+ T cell-vesicle binding, flow cytometry; stronger effect = lower value;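 active = response, share of CD8 T cells binding vesicles, and their 90th percentile fluorescence all below set limits, cut at about 80% in these data, passing the limit was not always enough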;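 note: values below 100% mean blocked vesicle binding to the CD8+ T cells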
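System: murine 2C transgenic CD8+ T lymphocytes; also added: QL9-loaded Drosophila micro-vesicles; times: binding 1.5 h at 37 °C; measured by: flow cytometry, PE anti-B7-1 (FL2) versus Alexa647 anti-CD8 (FL8), PFA-fixed; control set: Peptide-free naked vesicles (low) and QL9 vesicles with 0.7% DMSO vehicle (high)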
* hit, by the source's call; / = no result shown.

SMILES	Glyco luc inh	ALR inh	T cell modulator
Cc1ccc(NC(=O)c2cc(S(=O)(=O)N(C)C)ccc2N2CCCC2)cc1F	90*	-6	337
Cc1ccc(-c2nc(CS(=O)CC(=O)NCc3ccccc3)c(C)o2)cc1 (stereo not given)	3	98*	204
CCSc1nc(O)cc(=O)n1-c1ccc(OC)cc1	0	-1	318
Cc1ccc(C(=O)CSc2nc(C)cc(=O)[nH]2)cc1	2	98*	147
Cn1c(CNc2ccc(Br)cc2)nc2ccccc21	-6	96*	149
CN(C)c1ccc(-c2csc(C(C)(O)c3ccccc3)n2)cc1 (stereo not given)	-3	/	/
Cc1ccccc1/C=N\NC(=O)c1ccc(Cn2cccn2)o1	2	-6	234
O=C(CSc1nccc(=O)[nH]1)Nc1ccc(S(=O)(=O)N2CCOCC2)cc1	1	99*	174
COc1ccc(Br)c(-c2nc(CS(=O)(=O)c3ccc(F)cc3)no2)c1	0	-7	575
Cc1cc(C)cc(NC(=O)COc2coc(CN3CCc4ccccc43)cc2=O)c1	-4	6	161
O=C(NCc1ccccc1C(F)(F)F)C1CCC(=O)N(C2CC2)C1 (stereo not given)	1	-8	371
O=[N+]([O-])c1ccc(-c2cn(-c3ccccc3F)c(=S)[nH]2)cc1	-1	84*	942
C=CCOc1c(Br)cc(/C=N/Nc2ccc(C(=O)O)cc2)cc1OCC	3	97*	236
Cc1cc(C(=O)COc2ccc3ccc(=O)oc3c2)c(C)n1Cc1cccs1	-4	88*	332
Cc1ccc(Sc2nc3ccc(C)cn3c(=O)c2/C=N/O)cc1	5	99*	110
CCOC(=O)c1c(O)c2cc(Cl)ccc2n(CC)c1=O	1	1	58*
CCOc1ccc(/C=C(\C)C(=O)c2c(C)cc(C)[nH]c2=O)cc1	-2	2	222
COc1ccc(Nc2ccc(OC)cc2)cc1	-1	99*	238
Cc1c(Cc2ccccc2)c(=O)oc2cc(O)cc(O)c12	0	78*	266
CCCCN(C)c1c(C)nc2ccc(C(=O)N(C)CCN(C)C)cn12	0	/	/
O=C(N1CCOCC1)N1c2ccccc2Sc2ccccc21	-8	99*	251
c1cc(-c2ccc(N3CCOCC3)cc2)n2cnnc2c1	3	/	/
COC(=O)C1=C(CS(=O)(=O)c2ccc(Cl)cc2)NC(=O)NC1c1ccc(O)c(OC)c1 (stereo not given)	4	10	569
CCn1c(SCC(N)=O)nc2sc3c(c2c1=O)CCN(C)C3	0	40	322
O=C1CSC(c2cccc([N+](=O)[O-])c2)N1c1ccccc1 (stereo not given)	0	98*	122
SMILES	Glyco luc inh	ALR inh	T cell modulator
O=C(CCN1C(=O)c2ccccc2S1(=O)=O)N1CCN(c2ccc(F)cc2)CC1	-2	22	894
COc1ccc(C(=O)N/C(=C\c2ccccc2)C(=O)N2CCOCC2)cc1	-1	-9	296
COc1ccc(S(=O)(=O)NCC(c2ccc3c(c2)OCO3)N2CCOCC2)cc1 (stereo not given)	-1	3	399
Cc1nn(-c2ccccc2)c(C)c1-c1cc(C(=O)N/N=C/c2cccnc2)[nH]n1	/	-2	252
OCCN1CCN(c2nc(NCc3ccco3)c3ccccc3n2)CC1	0	-1	200
COc1ccc(CNC(=O)c2cccc3c2C(=O)N(Cc2cccnc2)C3)cc1	-1	/	186
O=C(c1ccccc1)N(Nc1ccccc1)c1ccccc1	2	76*	305
Cc1onc(-c2ccccc2)c1-c1n[nH]c(=S)n1-c1ccccc1Cl	0	30	394
CC1(C(=O)Nc2cccnc2)Cc2c(-c3ccc4c(c3)OCO4)ccnc2O1 (stereo not given)	1	/	/
COc1ccccc1CCNC(=O)CSCC(=O)Nc1ccccc1F	0	/	/
COc1cc([C@@H]2Oc3cc(C4Oc5cc(O)cc(O)c5C(=O)[C@H]4O)ccc3O[C@H]2CO)ccc1O (stereo not given in full)	3	99*	206
CC(C)S(=O)(=O)NC(=O)C1(C)CCN1C(=O)Cc1ccccc1 (stereo not given)	0	/	/
CN(C)S(=O)(=O)c1ccc(C(=O)Nc2nnc(-c3ccco3)o2)cc1	2	-1	157
Cc1cccc(NC(=S)NCCc2ccccn2)c1	1	1	326
NC(=O)c1nsc(C(=O)N(Cc2cccnc2)C(C(=O)NCc2ccc(F)cc2)c2ccc(O)cc2)c1N (stereo not given)	1	0	167
O=C(NCc1ccccc1)c1cccc(F)c1F	0	-12	227
